Structures are written as SMILES.

The values that follow come from ChEMBL document CHEMBL1132585, “New N-(pyridin-4-yl)-(indol-3-yl)acetamides and propanamides as antiallergic agents” (J Med Chem, 1999).

Assay [1] relates to Cavia porcellus. As to the kind of experiment: Inhibition of Late Phase Eosinophilia in Bronchoalveolar Lavage (BAL) of Guinea Pigs 2 hr after intraperitoneal administration at a dose of 10 mg/kg. The format is functional. As to conditions: ip. In outline: (§1)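 Male Dunkin-Hartley guinea pigs sensitized ip with OVA 20 µg + Al(OH)₃ 20 mg on two consecutive days; 14 days later mepyramine 10 mg/kg ip given before aerosol OVA challenge (5 mg/mL nebulized). Drug given ip or by oral gavage 2 h before or 4 h after challenge.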

The subject of assay [2] is Cavia porcellus. The experiment in a line: Inhibition of Late Phase Eosinophilia in Bronchoalveolar Lavage (BAL) of Guinea Pigs 4 hr after peroral administration at a dose of 30 mg/kg. The format is functional. As to conditions: route oral. In outline: as §1
The test system of assay [3] is Cavia porcellus. The experiment in a line: Inhibition of Late Phase Eosinophilia in Bronchoalveolar Lavage (BAL) of Guinea Pigs 4 hr after intraperitoneal administration at a dose 5 mg/kg. The format is functional. The note with it: ip. In outline:
as §1

The species entered for assay [4] is Mus musculus. The experiment in a line: Compound was evaluated for IL 4 production inhibition from mice splenocytes stimulated by anti-CD3 mAb. The format is functional. The method in brief: (§2)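 Th-2 clone D10.G4.1, restimulated with conalbumin (100 µg/mL) plus mitomycin C-treated AKR/J splenocytes as antigen-presenting cells, thawed and grown 3 days with Rat T-STIM. Cells at 4 × 10⁴/well, 3.5 h without T-STIM, drug 30 min (DMSO ≤0.1%). Stimulated with anti-CD3 mAb (final 1:100) for 16 h; IL-4 or IL-5 measured in supernatant. IC50 estimated over a concentration range.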

For assay [5], the species on record is Mus musculus. As to the kind of experiment: Compound was evaluated for IL 5 production inhibition from mice splenocytes stimulated by anti-CD3 mAb. The format is functional. The method in brief:
as §2

For assay [6], the species on record is Mus musculus. As to the kind of experiment: Percent inhibition of anti-CD3 mAb stimulated interleukin-4 release from mice splenocytes by 10 uM compound. The format is functional.
The species named for assay [7] is Mus musculus. As to the kind of experiment: Percent inhibition of anti-CD3 mAb stimulated interleukin-5 release from […] by 10 uM. The format is functional. The method in brief: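 D10.G4.1 Th-2 cells (4 × 10⁴/well) in medium without Rat T-STIM for 3.5 h, then exposed to drug at 10 µM for 30 min and stimulated with anti-CD3 mAb (final 1:100) for 16 h. IL-4 or IL-5 content of the supernatant is read against solvent control. Mean of three experiments, each run in duplicate.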

The subject of assay [8] is Rattus norvegicus. The experiment in a line: Compound was evaluated in vivo for inhibition of Ovalbumin induced rhinitis in anesthetized rats after topical administration (nasal perfusion). The format is functional, organism-based. The method in brief: (§3)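 Male Brown Norway rats sensitized ip with OVA 0.5 mg/kg + Al(OH)₃ 7.5 mg/kg, used on day 20-21 under thiopental (50 mg/kg ip). Nasal cavity perfused with PBS; drug given by 30 min topical perfusion in PBS, iv 30 min or po 60 min before OVA challenge.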

Assay [9] has as its system Rattus norvegicus. As to the kind of experiment: Compound was evaluated in vivo for inhibition of Ovalbumin induced rhinitis in anesthetized rats 30 min after intravenous administration. As to conditions: 0.5 h, read-out: ID50 (the source's name). The format is functional. The method in brief:
as §3

Assay [10] deals with Rattus norvegicus. As to the kind of experiment: Compound was evaluated in vivo for inhibition of Ovalbumin induced rhinitis in anesthetized rats 60 min after peroral administration. As to conditions: po, 1 h, read-out: ID50 (the source's name). The format is functional. In outline: as §3
For assay [11], the species on record is Rattus norvegicus. As to the kind of experiment: Inhibition of histamine release in rat mast cells. The format is functional, cell-based.
The species entered for assay [12] is Cavia porcellus. The experiment in a line: Inhibition of Carbachol-induced contraction of guinea pig trachea by the compound at a concentration of 100 uM. The format is functional. In outline: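 Guinea pig tracheal spirals in Tyrode solution at 37 °C, carbogen, isotonic 2 g preload. Contracted with carbachol 0.164 µM until stable; after isoprenaline relaxation and washout, carbachol re-applied and test compound added cumulatively. Relaxation calculated as a percentage at each concentration.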

The species entered for assay [13] is Rattus norvegicus. The experiment in a line: Inhibition of tetraethylammonium chloride(TEA)-induced acetylcholine hyperactivity in rat tracheal segments by the compound. The format is functional. As to conditions: Trachea. The method in brief: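 Male Wistar rat tracheal rings in Krebs-Henseleit at 37 °C, 1 g preload, isotonic. Acetylcholine cumulative curves run alone, with TEA (10 mM, 30 min), and with drug (30 min before TEA) plus TEA. Percent inhibition of hyperreactivity taken from contraction at 100 µM acetylcholine, 3-5 preparations; screening at 30 µM, and IC50 by regression from 3-4 concentrations if inhibition exceeds 50%.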

For assay [14], the system named is Cavia porcellus. As to the kind of experiment: Inhibition of Late Phase Eosinophilia in Bronchoalveolar Lavage (BAL) of Guinea Pigs 2 hr after peroral administration at a dose of 30 mg/kg. The format is functional. As to conditions: route oral. The method in brief: as §1

In the case of `O=C(Cc1cn(Cc2ccc(F)cc2)c2ccccc12)Nc1ccncc1`, in the assay with Cavia porcellus [1], the inhibition in vivo (as a rule, the relative decrease from the control value, in per cent) at 10 mg/kg was determined as 59%. Also, the inhibition in vivo at 30 mg/kg in the assay on Cavia porcellus [2] turned out to be 28%; with Cavia porcellus [14], 35%. Further, the inhibition in vivo at 5 mg/kg in the assay on Cavia porcellus [3] was 41%. In addition, the IC50 (as a rule, the point on the concentration scale where inhibition reaches its midpoint) is 8000 nM in the assay filed under Mus musculus [4]; 1500 nM in the assay listed under Mus musculus [5]; 250 nM in the assay with Rattus norvegicus [8]; 16 nM in the assay listed under Rattus norvegicus [11]; 21 nM in the assay filed under Rattus norvegicus [13]. Besides, the inhibition (in general, the share of the control response that was lost under treatment) at 10 µM in the assay filed under Mus musculus [6] is 63%; in the assay listed under Mus musculus [7] it was 100%. Moreover, the ED50 in the assay with Rattus norvegicus [9] came to 0.005 mg/kg; in the assay with Rattus norvegicus [10], 0.46 mg/kg. The same compound yielded an inhibition at 100 µM in the assay listed under Cavia porcellus [12] of 36%.
